Data as given in ChEMBL document CHEMBL1158473, “Aromatic 2-(thio)ureidocarboxylic acids as a new family of modulators of multidrug resistance-associated protein 1: synthesis, biological evaluation, and structure-activity relationships” (J Med Chem, 2009).
The source made the active and inactive calls. No cut-off for these calls is given here.

How the values were obtained:
[1] = biological target: T1, Multidrug resistance-associated protein 1 (Homo sapiens, UniProt P33527); assay: Inhibition of MRP1 expressed in multidrug resistant human 2008 cells assessed as calcein AM accumulation by fluorescence assay in presence of p-gp and BCRP inhibitor XR9577; type: cell-based
T1 sequence (P33527 whole entry): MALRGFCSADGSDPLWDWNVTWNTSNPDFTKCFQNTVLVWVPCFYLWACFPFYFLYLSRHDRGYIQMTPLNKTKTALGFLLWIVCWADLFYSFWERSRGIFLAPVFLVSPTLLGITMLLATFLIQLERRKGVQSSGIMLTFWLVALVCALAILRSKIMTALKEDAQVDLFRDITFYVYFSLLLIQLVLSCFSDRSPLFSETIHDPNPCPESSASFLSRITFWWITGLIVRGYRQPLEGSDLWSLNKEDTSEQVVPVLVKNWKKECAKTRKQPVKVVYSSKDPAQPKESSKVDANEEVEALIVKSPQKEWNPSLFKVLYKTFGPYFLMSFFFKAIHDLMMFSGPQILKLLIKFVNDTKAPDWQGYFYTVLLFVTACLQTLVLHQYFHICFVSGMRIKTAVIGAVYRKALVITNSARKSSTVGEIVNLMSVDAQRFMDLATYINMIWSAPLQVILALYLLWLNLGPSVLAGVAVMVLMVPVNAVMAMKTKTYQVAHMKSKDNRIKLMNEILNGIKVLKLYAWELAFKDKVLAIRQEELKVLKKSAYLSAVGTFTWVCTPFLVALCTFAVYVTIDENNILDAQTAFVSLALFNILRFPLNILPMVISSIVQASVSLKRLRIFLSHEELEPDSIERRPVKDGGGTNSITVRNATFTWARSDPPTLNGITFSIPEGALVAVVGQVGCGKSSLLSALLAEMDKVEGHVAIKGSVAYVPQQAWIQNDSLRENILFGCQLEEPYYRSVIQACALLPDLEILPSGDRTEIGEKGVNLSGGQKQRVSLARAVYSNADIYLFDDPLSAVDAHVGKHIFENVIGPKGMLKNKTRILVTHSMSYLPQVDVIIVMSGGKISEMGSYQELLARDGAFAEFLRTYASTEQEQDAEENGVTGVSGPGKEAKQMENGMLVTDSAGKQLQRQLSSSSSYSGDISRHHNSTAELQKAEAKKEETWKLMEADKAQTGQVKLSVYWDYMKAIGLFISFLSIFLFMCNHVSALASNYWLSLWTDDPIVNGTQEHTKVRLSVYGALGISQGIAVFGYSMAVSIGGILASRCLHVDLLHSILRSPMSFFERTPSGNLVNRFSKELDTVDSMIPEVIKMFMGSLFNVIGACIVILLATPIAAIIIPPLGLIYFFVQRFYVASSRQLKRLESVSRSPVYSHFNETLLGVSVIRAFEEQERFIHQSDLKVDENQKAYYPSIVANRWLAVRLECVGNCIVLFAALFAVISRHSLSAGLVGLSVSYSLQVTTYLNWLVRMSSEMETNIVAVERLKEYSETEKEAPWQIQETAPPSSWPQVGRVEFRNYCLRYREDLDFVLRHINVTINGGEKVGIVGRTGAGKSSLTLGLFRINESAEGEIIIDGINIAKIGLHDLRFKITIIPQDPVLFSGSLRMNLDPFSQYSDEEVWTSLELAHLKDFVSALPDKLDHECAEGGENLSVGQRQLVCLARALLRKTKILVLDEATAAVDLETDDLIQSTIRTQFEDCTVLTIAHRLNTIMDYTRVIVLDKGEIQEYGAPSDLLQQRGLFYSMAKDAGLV
Procedure, shortened: (§1)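 Transfected 2008 MRP1 cells run beside 2008 WT cells, 21000 cells per well in Krebs-HEPES buffer. Cobalt sulfate was added to quench extracellular calcein, plus XR9577 to block P-gp. After 30 min preincubation with compound, calcein AM (final 0.5 μM) was added and fluorescence followed 30 min. Slopes were normalized and fitted by a four-parameter logistic; indomethacin (0.316–178 μM) was included.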

BCRP (ABCG2) = biological target: T2, BCRP (ABCG2) (Homo sapiens, UniProt Q9UNQ0); assay: Inhibition of BCRP expressed in human MCF7 MX cells at 31.6 uM by Hoechst 33342 staining relative to 10 uM XR9577; type: cell-based; conditions: MCF7 MX cells expressing BCRP, probe Hoechst 33342
T2 sequence (Q9UNQ0 whole entry): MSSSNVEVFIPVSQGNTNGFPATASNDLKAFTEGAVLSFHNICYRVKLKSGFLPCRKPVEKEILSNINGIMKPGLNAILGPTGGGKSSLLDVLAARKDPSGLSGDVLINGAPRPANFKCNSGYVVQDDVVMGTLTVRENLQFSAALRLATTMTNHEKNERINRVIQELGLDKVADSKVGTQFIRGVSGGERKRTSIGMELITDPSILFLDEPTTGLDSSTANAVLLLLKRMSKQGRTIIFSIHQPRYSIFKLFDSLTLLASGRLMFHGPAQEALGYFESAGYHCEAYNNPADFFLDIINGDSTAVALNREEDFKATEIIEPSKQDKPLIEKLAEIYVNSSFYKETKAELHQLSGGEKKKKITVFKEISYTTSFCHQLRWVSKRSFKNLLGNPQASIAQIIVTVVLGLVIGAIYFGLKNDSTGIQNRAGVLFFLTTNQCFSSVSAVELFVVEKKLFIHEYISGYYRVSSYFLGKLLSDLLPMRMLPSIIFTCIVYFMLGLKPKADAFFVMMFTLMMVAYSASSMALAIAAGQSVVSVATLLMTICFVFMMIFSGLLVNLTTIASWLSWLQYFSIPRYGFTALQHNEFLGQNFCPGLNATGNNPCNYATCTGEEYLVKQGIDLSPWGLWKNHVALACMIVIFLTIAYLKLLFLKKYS
Procedure, shortened: (§2)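 MCF-7 MX cells, with parental MCF-7 alongside, in RPMI 1640 plus 10% FCS. Cells washed in Krebs-HEPES, about 20000 per well, preincubated with compound 30 min at 37 °C, 5% CO2. Hoechst 33342 added and fluorescence (ex 355/em 460 nm) read every 120 s up to 2400 s at 37 °C. Background-subtracted slopes were fitted; XR9577 10 μM served as positive control.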

2008 [2] = assay: Cytotoxicity against human 2008 cells after 72 hrs by MTT assay; conditions: Homo sapiens, 2008, 72 h
[3] = biological target: T1, Multidrug resistance-associated protein 1; assay: Inhibition of MRP1-mediated calcein AM transport expressed in multidrug resistant human 2008 cells assessed as calcein AM accumulation at 100 uM by fluorescence assay in presence of p-gp and BCRP inhibitor XR9577; type: cell-based; conditions: human, 2008, 100 µM
[4] = biological target: T3, Broad substrate specificity ATP-binding cassette transporter ABCG2 (Homo sapiens, UniProt Q9UNQ0); assay: Inhibition of BCRP expressed in MCF7 MX cells by Hoechst 33342 staining; type: cell-based; procedure, shortened: as §2
T3 sequence (Q9UNQ0 whole entry): T2 sequence (Q9UNQ0 whole entry)

[5] = biological target: T1, Multidrug resistance-associated protein 1; assay: Inhibition of MRP1; procedure, shortened: as §1
2008 [6] = assay: Potentiation of vinblastine-induced cytotoxic activity against MRP1-expressing human 2008 cells at 31.6 uM after 72 hrs by MTT assay; type: functional, cell-based
Procedure, shortened: (§3)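 2008 MRP1 cells given a fixed 31.6 μM modulator together with vinblastine or daunorubicin at 0.1 nM–100 μM. Cytostatic alone was tested on 2008 MRP1 and WT cells as control; indomethacin 31.6 μM served as positive control. After 72 h, viability was read by MTT.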

2008 [7] = assay: Potentiation of daunorubicin-induced cytotoxic activity against MRP1-expressing human 2008 cells at 31.6 uM after 72 hrs by MTT assay; type: functional, cell-based; procedure, shortened: as §3
2008 [8] = assay: Cytotoxicity against human 2008 cells after 24 hrs by MTT assay; type: cell-based; conditions: Homo sapiens, 2008, 24 h
A2780 ADR [9] = assay: Inhibition of P-gp expressed in human A2780/ADR cells assessed as calcein AM accumulation a 31.6 uM by fluorescence assay; type: cell-based
Procedure, shortened: (§4)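 P-gp-overexpressing A2780/ADR cells, with wild-type A2780 alongside. Calcein AM accumulation run as in the MRP1 assay (30 min preincubation, final 0.5 μM calcein AM, 30 min reading) but without cobalt or XR9577. XR9577 10 μM served as positive control.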

A2780 ADR [10] = assay: Inhibition of P-gp expressed in human A2780/ADR cells assessed as calcein AM accumulation a 100 uM by fluorescence assay; type: cell-based; procedure, shortened: as §4

| Compound | IC50 [1] | IC50 2008 [2] | inhibition (INH) [3] | further results |
| --- | --- | --- | --- | --- |
| CCN(CC)C(=S)Nc1sc2c(c1C(=O)O)CCCCC2 | 5.97 µM | > 100 µM | – | inhibition at 31.6 µM (BCRP (ABCG2)): 25% |
| Cc1ccc(NC(=O)N(C)CCc2ccccc2)c(C(=O)O)c1 | – | – | Not Active | – |
| O=C(O)c1c(NC(=O)N2CCOCC2)sc2c1CCCC2 | – | – | Not Active | – |
| CCN(CC)C(=S)Nc1scc(C(C)C)c1C(=O)O | 14.5 µM | – | – | – |
| Cc1ccc(NC(=O)N(C)C2CCCCC2)c(C(=O)O)c1 | 22.8 µM | – | – | – |
| CCN(CC)C(=S)Nc1sc2c(c1C(=O)O)C(C)CCC2 (racemic) | 4.06 µM | > 100 µM | – | IC50 [4]: 9.1 µM |
| CN(C(=O)Nc1ccccc1C(=O)O)c1ccccc1 | – | – | Not Active | – |
| O=C(O)c1ccccc1NC(=O)N1CCOCC1 | – | – | Not Active | – |
| CN(CCc1ccccc1)C(=O)Nc1ccccc1C(=O)O | – | – | Not Active | – |
| O=C(O)c1ccccc1NC(=S)N1CCOCC1 | – | – | Not Active | – |
| CN(Cc1ccccc1)C(=O)Nc1ccccc1C(=O)O | 42.6 µM | – | – | – |
| O=C(O)c1ccccc1NC(=S)N1CCNCC1 | 20.7 µM | – | – | – |
| CCN(CC)C(=S)Nc1sccc1C(=O)O | 4.46 µM | > 100 µM | – | inhibition at 31.6 µM (BCRP (ABCG2)): 25% |
| CN(C(=S)Nc1ccccc1C(=O)O)C1CCCCC1 | – | > 100 µM | – | inhibition at 31.6 µM (BCRP (ABCG2)): < 20% |
| O=C(O)c1cc(-c2ccccc2)sc1NC(=S)N1CCOCC1 | 27.5 µM | – | – | – |
| Cc1sc(NC(=S)N(C)C2CCCCC2)c(C(=O)O)c1C | 4.19 µM | > 100 µM | – | inhibition at 31.6 µM (BCRP (ABCG2)): 25% |
| O=C(O)c1ccccc1NC(=O)N1CCCC1 | 43.1 µM | – | – | – |
| CN(C(=S)Nc1sc2ccccc2c1C(=O)O)C1CCCCC1 | 1.23 µM | > 100 µM | – | inhibition at 31.6 µM (BCRP (ABCG2)): 25% |
| Cc1ccc(NC(=O)N2CCOCC2)c(C(=O)O)c1 | – | – | Not Active | – |
| CN1CCN(C(=S)Nc2sc3c(c2C(=O)O)CCCC3)CC1 | – | – | Not Active | – |
| CCN(CC)C(=S)Nc1sc2c(c1C(=O)O)CCCC2 | 2.71 µM | > 100 µM | – | inhibition at 31.6 µM (BCRP (ABCG2)): 25% |
| COc1cc(C2Oc3cc(-c4oc5cc(O)cc(O)c5c(=O)c4O)ccc3OC2CO)ccc1O (stereo not given) [DEHYDROSILYLBIN] | – | – | – | IC50 [5]: 1.1 µM |
| O=C(O)c1c(-c2ccccc2)csc1NC(=S)N1CCOCC1 | – | – | Not Active | – |
| CN(C(=S)Nc1sccc1C(=O)O)C1CCCCC1 | 4.51 µM | > 100 µM | – | IC50 [4]: 10.2 µM; Activity 2008 [6]: inactive; Activity 2008 [7]: inactive |
| CN(C)C(=S)Nc1sc2c(c1C(=O)O)CCCC2 | – | – | Not Active | – |

| Compound | IC50 [1] | IC50 2008 [2] | inhibition (INH) [3] | further results |
| --- | --- | --- | --- | --- |
| CCN(CC)C(=S)Nc1sc2ccccc2c1C(=O)O | 0.932 µM | > 100 µM | – | IC50 [4]: 6.16 µM; Activity 2008 [6]: inactive; Activity 2008 [7]: inactive |
| O=C(O)c1ccccc1NC(=S)N1CCCC1 | 18.3 µM | – | – | – |
| CCN(CC)C(=O)Nc1ccccc1C(=O)O | 26.4 µM | – | – | – |
| CCN(CC)C(=S)Nc1sc(C(N)=O)c(C)c1C(=O)O | > 100 µM | – | – | – |
| Cc1cc(NC(=O)N2CCOCC2)c(C(=O)O)cc1C | 43.4 µM | – | – | – |
| CCN(CC)C(=S)Nc1ccsc1C(=O)O | 4.18 µM | – | – | inhibition at 31.6 µM (BCRP (ABCG2)): 25%; IC50 2008 [8]: > 100 µM |
| CN(CCc1ccccc1)C(=S)Nc1ccccc1C(=O)O | 24 µM | – | – | – |
| Cc1ccc(NC(=O)N(C)c2ccccc2)c(C(=O)O)c1 | – | – | Not Active | – |
| CCN(CC)C(=S)Nc1ccccc1C(=O)O | 21.6 µM | – | – | – |
| CCN(CC)C(=O)Nc1cc2ccccc2cc1C(=O)O | – | > 100 µM | – | – |
| O=C(O)c1c(NC(=S)N2CCOCC2)sc2ccccc12 | – | – | Not Active | – |
| CCN(CC)C(=S)Nc1sc(C)c(C)c1C(=O)O | 20.4 µM | – | – | – |
| CC(C)NC(=O)Nc1sc2c(c1C(=O)O)CCCC2 | – | – | Not Active | – |
| CCN(CC)C(=O)Nc1sc2c(c1C(=O)O)CCCC2 | – | > 100 µM | – | inhibition at 31.6 µM (BCRP (ABCG2)): 25% |
| CCN(CC)C(=O)Nc1sc2c(c1C(=O)O)CCC2 | – | > 100 µM | – | inhibition at 31.6 µM (BCRP (ABCG2)): 25% |
| CN(C(=O)Nc1ccccc1C(=O)O)C1CCCCC1 | – | > 100 µM | – | inhibition at 31.6 µM (BCRP (ABCG2)): 25% |
| Cc1ccc(NC(=O)N(C)Cc2ccccc2)c(C(=O)O)c1 | – | – | Not Active | – |
| Cc1sc(NC(=S)N2CCOCC2)c(C(=O)O)c1C | 18.3 µM | – | – | – |
| CCN(CC)C(=S)Nc1sc(-c2ccccc2)cc1C(=O)O | 14.3 µM | > 100 µM | – | inhibition (A2780 ADR [9]): 20%; inhibition (A2780 ADR [10]): 40% |
| CN(C(=S)Nc1ccccc1C(=O)O)c1ccccc1 | 198 µM | – | – | – |
| CCN(CC)C(=S)Nc1sc2c(c1C(=O)O)CCC2 | 2.56 µM | > 100 µM | – | inhibition at 31.6 µM (BCRP (ABCG2)): 25% |
| CN(Cc1ccccc1)C(=S)Nc1ccccc1C(=O)O | 29.1 µM | – | – | – |
| O=C(O)c1c(NC(=S)N2CCOCC2)sc2c1CCCC2 | – | – | Not Active | – |
| COC(=O)CN(C)C(=O)Nc1ccccc1C(=O)O | – | – | Not Active | – |
